Measured values published in ChEMBL document CHEMBL6074625, “Thiazolidine-2,4-dione hybrids as dual alpha-amylase and alpha-glucosidase inhibitors: design, synthesis, in vitro and in vivo anti-diabetic evaluation” (RSC Med Chem, 2024).
Values belong to the compound of their own block, whether it stands above or below them. Activity calls are given as the source filed them. The calls are words filed in the database; no cut-off is given here.

Tests used:
PANC-1 = test: Anti-diabetic activity against high glucose induced human PANC-1 cells assessed as decrease in glucose induced alpha-glucosidase expression by measuring by measuring minimum fractional index at 5 uM incubated for 23 hrs and measured after 24 hrs by flow cytometric analysis (reference value: 4361 +/- 257.83); assay type: functional
Rattus norvegicus [1] = organism: Rattus norvegicus; test: Anti-diabetic activity against STZ-induced diabetic Wistar rat model assessed as increase in number of trabeculae cells […] by H and E staining based analysis; assay type: functional, organism-based
Summary of the method: (§1)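 Pancreas, liver and kidney from STZ-diabetic rats treated as in the in vivo schedule. Sections stained with haematoxylin and eosin and examined by light microscopy at 40× (50 μm scale bar). Islet boundaries, β-cells, central vein, sinusoids, trabeculae, and tubular necrosis or swelling were scored.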

Rattus norvegicus [2] = organism: Rattus norvegicus; test: Anti-diabetic activity against STZ-induced diabetic Wistar rat model assessed as reduced necrosis in pancreatic tissue […] by H and E staining based analysis; assay type: functional, organism-based; summary of the method: as §1
Rattus norvegicus [3] = test: Antidiabetic activity against streptozotocin-induced Wistar rat assessed as increase in PPAR-gamma level at 10 mg/kg, po administered for 21 days measured on day 35 by ELISA analysis; assay type: functional, organism-based; details: time 35.0 day
Summary of the method: (§2)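 STZ-diabetic Wistar rats in six groups (normal, vehicle 0.5% CMC oral, STZ, STZ + test compounds, STZ + pioglitazone); oral treatment started day 14 after STZ on day 1. Markers measured in serum, pancreatic homogenate or whole blood, as named in each line. Groups compared by one-way ANOVA.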

[4] = target: alpha-glucosidase (Saccharomyces cerevisiae); test: Inhibition of Saccharomyces cerevisiae alpha-glucosidase using 4-nitrophenyl-alpha-D-glucopyranoside as substrate incubated with compound for 15 to 20 min by absorbance based analysis
Rattus norvegicus [5] = organism: Rattus norvegicus; test: Anti-diabetic activity against STZ-induced diabetic Wistar rat model assessed as increase increase in number of basophils level; assay type: functional, organism-based; summary of the method: as §2
Rattus norvegicus [6] = test: Antidiabetic activity against streptozotocin-induced Wistar rat assessed as increase creatinine level in serum at 10 mg/kg, po administered for 21 days measured on day 35; assay type: functional, organism-based; details: time 35.0 day; summary of the method: as §2
Rattus norvegicus [7] = organism: Rattus norvegicus; test: Anti-diabetic activity against STZ-induced diabetic Wistar rat model assessed as reduced in swelling […] by H and E staining based analysis; assay type: functional, organism-based; summary of the method: as §1
Rattus norvegicus [8] = organism: Rattus norvegicus; test: Anti-inflammatory activity in STZ-induced diabetic Wistar rat model assessed as […] level in serum by ELISA method; assay type: functional, organism-based; summary of the method: as §2
Rattus norvegicus [9] = test: Antidiabetic activity against STZ-induced oxidative stress in Wistar rats model assessed as increase in SOD level in pancreatic tissue at 10 mg/kg, po administered for 21 days measured on day 35 by absorbance based UV-spectroscopic analysis; details: time 35.0 day
Rattus norvegicus [10] = test: Antioxidant activity in fasted STZ-induced diabetic Wistar rat model assessed as decrease in high glucose induced ROS production in pancreas by measuring minimum fractional index at 10 mg/kg, po administration for 21 days and measured on day 35; assay type: functional; details: time 35 day
Summary of the method: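 Rat pancreas mashed through a 70 μm strainer in FACS buffer. Processed by centrifugation (300 × g and 800 × g, 21 °C), 42% Percoll and 5 min RBC lysis. Cells washed, stained with DCFH-DA, and ROS read on a flow cytometer.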

Rattus norvegicus [11] = organism: Rattus norvegicus; test: Anti-diabetic activity against STZ-induced diabetic Wistar rat model assessed as increase beta-cells […] by H and E staining based analysis; assay type: functional, organism-based; summary of the method: as §1
Rattus norvegicus [12] = organism: Rattus norvegicus; test: Anti-diabetic activity against STZ-induced diabetic Wistar rat model assessed as clear boundaries in pancreatic islet […] by H and E staining based analysis; assay type: functional, organism-based; summary of the method: as §1
Rattus norvegicus [13] = test: Antidiabetic activity against streptozotocin-induced Wistar rat assessed as reduction in serum ALP level at 10 mg/kg, po administered for 21 days measured on day 35; details: time 35.0 day
Rattus norvegicus [14] = organism: Rattus norvegicus; test: Anti-diabetic activity against STZ-induced diabetic Wistar rat model assessed as alteration in kidney morphology […] by H and E staining based analysis; assay type: functional, organism-based; summary of the method: as §1
Rattus norvegicus [15] = organism: Rattus norvegicus; test: Anti-diabetic activity against STZ-induced diabetic Wistar rat model assessed as improvement in pancreas islet morphology […] by H and E staining based analysis; assay type: functional, organism-based; summary of the method: as §1
Rattus norvegicus [16] = test: Anti-diabetic activity against STZ-induced diabetic Wistar rat model assessed as decrease in dilatation of central vein at 10 mg/kg, po by H and E staining based analysis

IC50 [4]: 5.15 µM
SMILES: C#CCOc1ccc(/C=C2\SC(=O)N(Cc3cccc([N+](=O)[O-])c3)C2=O)cc1OCC
Activity_index (PANC-1): 752 | Activity (Rattus norvegicus [1]): Active | Activity (Rattus norvegicus [2]): Active | Activity (Rattus norvegicus [3]): Active | Activity (Rattus norvegicus [5]): Active | Activity (Rattus norvegicus [6]): Active | Activity (Rattus norvegicus [7]): Active | Activity (Rattus norvegicus [8]): Active | Activity (Rattus norvegicus [9]): Active | Activity_index (Rattus norvegicus [10]): 164 | Activity (Rattus norvegicus [11]): Active | Activity (Rattus norvegicus [12]): Active | Activity (Rattus norvegicus [13]): Active

IC50 [4]: 9.8 µM
SMILES: C=CCOc1ccc(/C=C2\SC(=O)N(Cc3cccc([N+](=O)[O-])c3)C2=O)cc1OCC
Activity_index (PANC-1): 2242 | Activity (Rattus norvegicus [3]): Active | Activity (Rattus norvegicus [5]): Active | Activity (Rattus norvegicus [14]): Active | Activity (Rattus norvegicus [6]): Active | Activity (Rattus norvegicus [15]): Active | Activity (Rattus norvegicus [8]): Active | Activity (Rattus norvegicus [9]): Active | Activity_index (Rattus norvegicus [10]): 674 | Activity (Rattus norvegicus [16]): Active | Activity (Rattus norvegicus [13]): Active
